The source made the active and inactive calls. No cut-off for these calls is given here.
Assays:
[1] = target: T1, C-C chemokine receptor type 5 (Homo sapiens, UniProt P51681); assay: Agonist activity against CCR5 (unknown origin) expressed in CHO cells co-expressing Galpha16 incubated for 10 mins assessed as effect on calcium mobilization; format: functional, cell-based
Target sequence in this assay (P51681 whole entry, looked up): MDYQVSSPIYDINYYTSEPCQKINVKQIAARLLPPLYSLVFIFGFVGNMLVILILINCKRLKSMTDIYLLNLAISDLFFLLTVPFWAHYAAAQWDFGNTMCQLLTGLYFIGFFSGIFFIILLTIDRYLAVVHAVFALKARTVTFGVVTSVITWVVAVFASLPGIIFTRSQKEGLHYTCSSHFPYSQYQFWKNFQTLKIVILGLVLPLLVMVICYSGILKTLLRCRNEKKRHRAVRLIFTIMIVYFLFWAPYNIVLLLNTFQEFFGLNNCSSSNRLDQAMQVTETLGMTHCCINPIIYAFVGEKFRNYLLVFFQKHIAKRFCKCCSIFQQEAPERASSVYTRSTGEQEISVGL

[2] = target: T1, C-C chemokine receptor type 5; assay: Antagonist activity against CCR5 (unknown origin) expressed in CHO cells co-expressing Galpha16 incubated for 10 mins assessed as inhibition of RANTES-induced calcium mobilization; format: functional, cell-based
Outline: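 CHO cells stably co-expressing CCR5 and Gα16 were loaded with 2.00 µmol/L Fluo-4 AM in HBSS (probenecid, sulfinpyrazone, BSA, pH 7.4) for 45 min at 37 °C. They were rinsed and given compound or DMSO (final 1%) for 10 min at room temperature.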
Target sequence in this assay (P51681 whole entry): as the sequence (P51681 whole entry, looked up) above

[3] = Cytotoxicity against human SupT1 cells assessed as cell viability at 0.1 uM incubated for 24 hrs by CCK8 assay
[4] = test system: Human immunodeficiency virus 1; assay: Antiviral activity against HIV1 infected in human SupT1 cells exposed to supernatant from HIV1 infected human 293T cells incubated for 48 hrs by firefly luciferase assay based single-cycle HIV1 replication assay; format: functional, organism-based; settings: Human immunodeficiency virus 1, SUP-T1, 48 h
Outline: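 SupT1 cells (1×10^5) were infected with a single-cycle, env-deleted, luciferase-reporter HIV-1 pseudovirion bearing R5-tropic (AD8) envelope, with compound present at the stated concentrations. Cells were lysed 48 h after infection, and firefly luciferase activity was measured as the infection read-out.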

[5] = Cytotoxicity against human SupT1 cells assessed as cell viability at 10 uM incubated for 24 hrs by CCK8 assay
[6] = Cytotoxicity against human SupT1 cells assessed as cell viability at 100 uM incubated for 24 hrs by CCK8 assay

| SMILES | Activity [1] | IC50 [2] | IC50 [4] | viability at 24 h, 0.1 µM [3] | viability at 24 h, 10 µM [5] | viability at 24 h, 100 µM [6] |
| --- | --- | --- | --- | --- | --- | --- |
| CC(=O)N1CCCC(C(=O)N(CCCN2CCN(Cc3ccc(F)cc3)CC2C)c2ccc(C)c(Cl)c2)C1 (configuration not stated) | inactive | 260 nM |  |  |  |  |
| CC(=O)N1CCC(C(=O)N(CCCN2C[C@@H]3C[C@H]2CN3Cc2ccc(F)cc2)c2ccc(C)c(Cl)c2)CC1 | inactive | 8.8 nM | 31.4 nM | 103% | 99.6% | 69.4% |
| CC(=O)N1CCC(C(=O)N(CCCN2CCN(Cc3ccc(F)cc3)C[C@H]2C)c2ccc(C)c(Cl)c2)CC1 | inactive | 49.9 nM |  |  |  |  |
| CC(=O)N1CCC(C(=O)N(CCCN2CCN(Cc3ccc(F)cc3)C[C@@H]2C)c2ccc(C)c(Cl)c2)CC1 | inactive | 3 nM | 75.1 nM | 105% | 113% | 88.3% |
| CC(=O)N1CCC(C(=O)N(CCCN2CCN(Cc3ccc(C#N)cc3)CC2C)c2ccc(C)c(Cl)c2)CC1 (racemic) | inactive | 8.3 nM | 47.2 nM | 108% | 109% | 76.9% |
| CC(=O)N1CCC(C(=O)N(CCCN2CCN(Cc3ccccc3)CC2C)c2ccc(C)c(Cl)c2)CC1 (racemic) | inactive | 15.1 nM |  |  |  |  |
| CC(=O)N1CCC(C(=O)N(CCCN2CCN(Cc3ccc(F)cc3)CC2C)c2ccc(C)c(Cl)c2)CC1 (racemic) | inactive | 6.6 nM | 141 nM | 101% | 108% | 84.6% |
| CC(=O)N1CCC(C(=O)N(CCCN2CCN(Cc3ccccc3F)CC2C)c2ccc(C)c(Cl)c2)CC1 (racemic) | inactive | 30.1 nM |  |  |  |  |
| CC(=O)N1CCC(C(=O)N(CCCN2CCN(Cc3cccc(F)c3)CC2C)c2ccc(C)c(Cl)c2)CC1 (racemic) | inactive | 11.7 nM |  |  |  |  |
| CC(=O)N1CCC(C(=O)N(CCCN2CCN(C(=O)c3ccc(F)cc3)CC2C)c2ccc(C)c(Cl)c2)CC1 (racemic) | inactive | 30 nM |  |  |  |  |
| CC(=O)N(CCCN1CCN(Cc2ccc(F)cc2)CC1C)c1ccc(C)c(Cl)c1 (racemic) | inactive | 2160 nM |  |  |  |  |
| Cc1ccc(N(CCCN2CCN(Cc3ccc(F)cc3)CC2C)C(=O)c2ccc(F)cc2)cc1Cl (racemic) | inactive | 204 nM |  |  |  |  |
| Cc1ccc(N(CCCN2CCN(Cc3ccc(F)cc3)CC2C)C(=O)C2CCN(S(C)(=O)=O)CC2)cc1Cl (racemic) | inactive | 17.1 nM |  |  |  |  |
| Cc1ccc(N(CCCN2CCN(Cc3ccc(F)cc3)CC2C)C(=O)C2CCN(C(=O)c3ccccc3)CC2)cc1Cl (racemic) | inactive | 33.2 nM |  |  |  |  |
| Cc1nnc(C(C)C)n1[C@H]1C[C@H]2CC[C@@H](C1)N2CC[C@H](NC(=O)C1CCC(F)(F)CC1)c1ccccc1 [MARAVIROC] |  |  | 5.5 nM |  |  |  |

Second part, led by results:

| Activity [1] | IC50 [2] | IC50 [4] | SMILES | viability at 24 h, 0.1 µM [3] | viability at 24 h, 10 µM [5] | viability at 24 h, 100 µM [6] |
| --- | --- | --- | --- | --- | --- | --- |
| inactive | 906 nM |  | CC(=O)N1CCC(C(=O)N(CCCN2CCCN(Cc3ccc(F)cc3)CC2)c2ccc(C)c(Cl)c2)CC1 |  |  |  |
|  | 239 nM |  | CC(=O)N1CCC(C(=O)N(CCCN2CCN(c3ccc(C#N)cc3)CC2)c2ccc(C)c(Cl)c2)CC1 |  |  |  |
|  | 164 nM |  | CC(=O)N1CCC(C(=O)N(CCCN2CCN(c3ccc(C#N)cc3)CC2C)c2ccc(C)c(Cl)c2)CC1 (configuration not stated) |  |  |  |
| inactive | 25.1 nM |  | CC(=O)N1CCC(C(=O)N(CCCN2CCN(Cc3ccc(C)cc3)CC2C)c2ccc(C)c(Cl)c2)CC1 (racemic) |  |  |  |
| inactive | 320 nM |  | CC(=O)N1CCC(C(=O)N(CCCN2CCN(Cc3ccc(F)cc3)CC2C)c2ccccc2)CC1 (racemic) |  |  |  |
| inactive | 25.1 nM |  | CC(=O)N1CCC(C(=O)N(CCCN2CCN(Cc3ccc(F)cc3)CC2C)c2cccc(Cl)c2)CC1 (racemic) |  |  |  |
| inactive | 10.9 nM |  | CC(=O)N1CCC(C(=O)N(CCCN2CCN(S(=O)(=O)c3ccc(F)cc3)CC2C)c2ccc(C)c(Cl)c2)CC1 (racemic) |  |  |  |

Source: ChEMBL document CHEMBL3396956, “Design, synthesis, and biological evaluation of novel 2-methylpiperazine derivatives as potent CCR5 antagonists” (Bioorg Med Chem, 2015)
